{"source": "paper PMC4772774", "about": "(Journal of medicinal chemistry, 2015)", "key": {"κ-opioid receptor (KOR) [1]": {"target": "T1, κ-opioid receptor (KOR) (Homo sapiens, UniProt P41145)", "T1 sequence (P41145 whole entry)": "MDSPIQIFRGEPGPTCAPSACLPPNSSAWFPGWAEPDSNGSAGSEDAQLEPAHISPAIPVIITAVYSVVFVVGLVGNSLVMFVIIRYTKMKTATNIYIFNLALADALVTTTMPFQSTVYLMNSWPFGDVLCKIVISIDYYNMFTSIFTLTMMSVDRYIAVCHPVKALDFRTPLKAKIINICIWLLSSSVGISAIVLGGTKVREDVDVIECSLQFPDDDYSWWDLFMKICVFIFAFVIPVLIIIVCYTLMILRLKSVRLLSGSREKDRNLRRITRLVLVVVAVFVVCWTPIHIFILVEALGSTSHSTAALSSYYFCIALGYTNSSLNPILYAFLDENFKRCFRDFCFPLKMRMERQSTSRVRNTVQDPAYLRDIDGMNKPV", "experiment": "Agonist stimulation of [35S]GTPγS binding, CHO-KOR membranes", "type": "biochemical", "conditions": "for EC50 KOR: [35S]GTPγS binding, mean (S.E.M.), n=3 (footnote d: n=2), dns: does not stimulate"}, "δ-opioid receptor (DOR) [2]": {"target": "T2, δ-opioid receptor (DOR) (Rattus norvegicus, UniProt P33533)", "T2 sequence (P33533 whole entry)": "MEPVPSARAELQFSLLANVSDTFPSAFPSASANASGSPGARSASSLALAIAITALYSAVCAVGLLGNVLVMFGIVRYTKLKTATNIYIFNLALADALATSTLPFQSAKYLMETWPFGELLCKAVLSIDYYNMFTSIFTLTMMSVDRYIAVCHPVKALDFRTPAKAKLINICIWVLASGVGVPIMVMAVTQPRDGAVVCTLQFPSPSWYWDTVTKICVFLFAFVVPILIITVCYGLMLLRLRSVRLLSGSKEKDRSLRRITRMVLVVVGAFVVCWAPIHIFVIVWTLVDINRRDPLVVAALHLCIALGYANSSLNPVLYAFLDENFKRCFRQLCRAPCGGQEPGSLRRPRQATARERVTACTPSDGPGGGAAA", "experiment": "Agonist stimulation of [35S]GTPγS binding, C6-DOR membranes", "type": "biochemical", "conditions": "dns: does not stimulate; for EC50 DOR: [35S]GTPγS binding, mean (S.E.M.), n=3; for % stimulation DOR: percent maximal stimulation relative to DPDPE at 10 µM", "summary_of_the_method": "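C6 rat glioma cells stably expressing rat DOR; membranes (10–20 µg protein) incubated 1 h at 25°C in 50 mM Tris-HCl, 100 mM NaCl, 5 mM MgCl2, pH 7.4, with 0.1 nM [35S]GTPγS, 30 µM GDP and varying test compound.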"}, "DOR": {"target": "DOR (Rattus norvegicus, UniProt P33533)", "sequence (P33533 whole entry)": "as above", "experiment": "Antagonism of the DOR agonist DPDPE", "type": "biochemical"}, "C57BL/6 mice": {"tested_on": "C57BL/6 mice", "experiment": "Mouse warm water tail withdrawal", "type": "in vivo", "conditions": "10 mg/kg ip"}, "Plasma stability testing": {"experiment": "Plasma stability testing", "type": "in vitro ADME", "conditions": "in plasma after 30 min"}, "µ-opioid receptor (MOR) [3]": {"target": "T3, µ-opioid receptor (MOR) (Rattus norvegicus, UniProt P33535)", "T3 sequence (P33535 whole entry)": "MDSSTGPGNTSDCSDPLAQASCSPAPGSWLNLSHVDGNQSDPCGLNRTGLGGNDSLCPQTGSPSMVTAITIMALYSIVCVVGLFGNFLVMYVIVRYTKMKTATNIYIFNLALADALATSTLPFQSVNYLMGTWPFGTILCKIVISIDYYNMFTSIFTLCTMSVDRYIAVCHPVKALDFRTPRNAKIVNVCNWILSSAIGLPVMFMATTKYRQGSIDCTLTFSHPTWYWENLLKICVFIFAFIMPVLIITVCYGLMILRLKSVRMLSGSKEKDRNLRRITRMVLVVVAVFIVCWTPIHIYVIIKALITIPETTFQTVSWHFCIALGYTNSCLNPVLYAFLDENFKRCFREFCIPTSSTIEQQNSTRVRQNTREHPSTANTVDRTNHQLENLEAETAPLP", "conditions": "relative to DAMGO at 10 µM; previously published, ref [1]; cited from earlier work"}, "κ-opioid receptor (KOR) [4]": {"target": "T1, κ-opioid receptor (KOR)", "conditions": "[35S]GTPγS binding; dns: does not stimulate; previously published, ref [1]; cited from earlier work"}, "δ-opioid receptor (DOR) [5]": {"target": "T2, δ-opioid receptor (DOR)", "conditions": "[35S]GTPγS binding; dns: does not stimulate; previously published, ref [1]; cited from earlier work"}, "µ-opioid receptor (MOR) [6]": {"target": "T3, µ-opioid receptor (MOR)", "experiment": "Agonist stimulation of [35S]GTPγS binding, C6-MOR membranes", "type": "biochemical", "conditions": "dns: does not stimulate", "summary_of_the_method": "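C6 rat glioma cells stably expressing rat MOR were grown in DMEM/10% FBS. Membranes (10–20 µg protein) were incubated 1 h at 25 °C in 50 mM Tris-HCl, 100 mM NaCl, 5 mM MgCl2, pH 7.4, with 0.1 nM [35S]GTPγS, 30 µM GDP and varying compound concentrations. Samples were GF/C-filtered and scintillation-counted. Stimulation was expressed relative to 10 µM DAMGO.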"}, "µ-opioid receptor (MOR) [7]": {"target": "T3, µ-opioid receptor (MOR)", "experiment": "[3H]diprenorphine competitive displacement binding, C6-MOR membranes"}}, "note": "Where two headings read alike, the source gives them in different places.", "data": [{"smiles": "CC(=O)N1CC[C@@H](NC(=O)[C@@H](N)Cc2c(C)cc(O)cc2C)c2cc(CC3CCc4ccccc43)ccc21", "note": "(mixture of isomers) [14g, (S)-N-((R)-1-Acetyl-6-(((R/S)-2,3-dihydro-1H–inden-1-yl)methyl)-1,2,3,4-tetrahydroquinolin-4-yl)-2-amino-3-(4-hydroxy-2,6-dimethylphenyl)propanamide]", "values": [{"measurement": "EC50", "setting": "κ-opioid receptor (KOR) [1]", "result": "> 1000", "unit": "nM"}, {"measurement": "EC50 DOR", "setting": "δ-opioid receptor (DOR) [2]", "result": "dns"}, {"measurement": "% stimulation DOR", "setting": "δ-opioid receptor (DOR) [2]", "result": "dns"}]}, {"smiles": "Cc1cc(O)cc(C)c1C[C@H](N)C(=O)N[C@@H]1CCNc2ccc(CC3CCc4ccccc43)cc21", "note": "(mixture of isomers) [14h, (S)-2-Amino-N-((R)-6-(((R/S)-2,3-dihydro-1H–inden-1-yl)methyl)-1,2,3,4-tetrahydroquinolin-4-yl)-3-(4-hydroxy-2,6-dimethylphenyl)propanamide]", "values": [{"measurement": "EC50 DOR", "setting": "δ-opioid receptor (DOR) [2]", "result": "dns"}, {"measurement": "% stimulation DOR", "setting": "δ-opioid receptor (DOR) [2]", "result": "dns"}]}, {"smiles": "CC(=O)N1CC[C@@H](NC(=O)[C@@H](N)Cc2c(C)cc(O)cc2C)c2cc(Cc3ccc4ccccc4c3)ccc21", "note": "[14a, (S)-N-((R)-1-Acetyl-6-(naphthalen-2-ylmethyl)-1,2,3,4-tetrahydroquinolin-4-yl)-2-amino-3-(4-hydroxy-2,6-dimethylphenyl)propanamide]", "values": [{"measurement": "Kb", "setting": "DOR", "result": 1.98, "unit": "nM"}, {"measurement": "EC50 KOR", "setting": "κ-opioid receptor (KOR) [1]", "result": "dns ^d"}, {"measurement": "EC50 DOR", "setting": "δ-opioid receptor (DOR) [2]", "result": "dns"}, {"measurement": "% stimulation DOR", "setting": "δ-opioid receptor (DOR) [2]", "result": "dns"}, {"measurement": "duration of maximal antinociception", "setting": "C57BL/6 mice; mouse WWTW time course", "result": "approximately 200 min"}, {"measurement": "duration of action compared to 14i", "setting": "C57BL/6 mice; mouse WWTW, relative to original lead 14i", "result": "greater than 3 times"}, {"measurement": "plasma stability", "setting": "Plasma stability testing", "result": "fully stable"}]}, {"smiles": "Cc1cc(O)cc(C)c1C[C@H](N)C(=O)N[C@@H]1CCNc2ccc(CC3CCCCC3)cc21", "note": "[14b, (S)-2-Amino-N-((R)-6-(cyclohexylmethyl)-1,2,3,4-tetrahydroquinolin-4-yl)-3-(4-hydroxy-2,6-dimethylphenyl)propanamide]", "values": [{"measurement": "EC50 DOR", "setting": "δ-opioid receptor (DOR) [2]", "result": "dns"}, {"measurement": "% stimulation DOR", "setting": "δ-opioid receptor (DOR) [2]", "result": "dns"}]}, {"smiles": "CC(=O)N1CC[C@@H](NC(=O)[C@@H](N)Cc2c(C)cc(O)cc2C)c2cc(CC3CCCCC3)ccc21", "note": "[14c, (S)-N-((R)-1-Acetyl-6-(cyclohexylmethyl)-1,2,3,4-tetrahydroquinolin-4-yl)-2-amino-3-(4-hydroxy-2,6-dimethylphenyl)propanamide]", "values": [{"measurement": "% stimulation DOR", "setting": "δ-opioid receptor (DOR) [2]", "result": "26 (5) %"}]}, {"smiles": "CC(=O)N1CC[C@@H](NC(=O)[C@@H](N)Cc2c(C)cc(O)cc2C)c2cc(Cc3cccc4ccccc34)ccc21", "note": "[14d, (S)-N-((R)-1-Acetyl-6-(naphthalen-1-ylmethyl)-1,2,3,4-tetrahydroquinolin-4-yl)-2-amino-3-(4-hydroxy-2,6-dimethylphenyl)propanamide]", "values": [{"measurement": "Kb", "setting": "DOR", "result": 27.5, "unit": "nM"}, {"measurement": "EC50 KOR", "setting": "κ-opioid receptor (KOR) [1]", "result": "dns ^d"}, {"measurement": "EC50 DOR", "setting": "δ-opioid receptor (DOR) [2]", "result": "dns"}, {"measurement": "% stimulation DOR", "setting": "δ-opioid receptor (DOR) [2]", "result": "dns"}, {"measurement": "plasma stability", "setting": "Plasma stability testing", "result": "fully stable"}]}, {"smiles": "CC(=O)N1CC[C@@H](NC(=O)[C@@H](N)Cc2c(C)cc(O)cc2C)c2cc(Cc3ccccc3)ccc21", "note": "[14e, (S)-N-((R)-1-Acetyl-6-benzyl-1,2,3,4-tetrahydroquinolin-4-yl)-2-amino-3-(4-hydroxy-2,6-dimethylphenyl)propanamide]", "values": [{"measurement": "% stimulation DOR", "setting": "δ-opioid receptor (DOR) [2]", "result": "26 (3) %"}]}, {"smiles": "CC(=O)N1CC[C@@H](NC(=O)[C@@H](N)Cc2c(C)cc(O)cc2C)c2cc(CC3Cc4ccccc4C3)ccc21", "note": "[14f, (S)-N-((R)-1-Acetyl-6-((2,3-dihydro-1H–inden-2-yl)methyl)-1,2,3,4-tetrahydroquinolin-4-yl)-2-amino-3-(4-hydroxy-2,6-dimethylphenyl)propanamide]", "values": [{"measurement": "EC50 DOR", "setting": "δ-opioid receptor (DOR) [2]", "result": "dns"}, {"measurement": "% stimulation DOR", "setting": "δ-opioid receptor (DOR) [2]", "result": "dns"}]}, {"smiles": "Cc1cc(O)cc(C)c1C[C@H](N)C(=O)N[C@@H]1CCNc2ccc(Cc3ccc4ccccc4c3)cc21", "note": "[14j, (S)-2-Amino-3-(4-hydroxy-2,6-dimethylphenyl)-N-((R)-6-(naphthalen-2-ylmethyl)-1,2,3,4-tetrahydroquinolin-4-yl)propanamide]", "values": [{"measurement": "% stimulation MOR", "setting": "µ-opioid receptor (MOR) [3]", "result": "96 (3) %"}, {"measurement": "EC50 KOR", "setting": "κ-opioid receptor (KOR) [4]", "result": "dns"}, {"measurement": "EC50 DOR", "setting": "δ-opioid receptor (DOR) [5]", "result": "dns"}]}, {"smiles": "Cc1cc(O)cc(C)c1C[C@H](N)C(=O)N[C@@H]1CCNc2ccc(Cc3cccc4ccccc34)cc21", "note": "[14k, (S)-2-Amino-3-(4-hydroxy-2,6-dimethylphenyl)-N-((R)-6-(naphthalen-1-ylmethyl)-1,2,3,4-tetrahydroquinolin-4-yl)propanamide]", "values": [{"measurement": "% stimulation MOR", "setting": "µ-opioid receptor (MOR) [3]", "result": "93 (5) %"}, {"measurement": "EC50 KOR", "setting": "κ-opioid receptor (KOR) [4]", "result": "dns"}]}, {"smiles": "Cc1cc(O)cc(C)c1C[C@H](N)C(=O)N[C@@H]1CCNc2ccc(CC3Cc4ccccc4C3)cc21", "note": "[14l, (S)-2-Amino-N-((R)-6-((2,3-dihydro-1H–inden-2-yl)methyl)-1,2,3,4-tetrahydroquinolin-4-yl)-3-(4-hydroxy-2,6-dimethylphenyl)propanamide]", "values": [{"measurement": "% stimulation MOR", "setting": "µ-opioid receptor (MOR) [3]", "result": "86 (1) %"}]}, {"smiles": "Cc1cc(O)cc(C)c1C[C@H](N)C(=O)N[C@@H]1CCCc2ccc(Cc3ccccc3)cc21", "note": "[14m, (S)-2-Amino-N-((R)-7-benzyl-1,2,3,4-tetrahydronaphthalen-1-yl)-3-(4-hydroxy-2,6-dimethylphenyl) propanamide]", "values": [{"measurement": "EC50 KOR", "setting": "κ-opioid receptor (KOR) [1]", "result": "dns"}, {"measurement": "EC50 DOR", "setting": "δ-opioid receptor (DOR) [2]", "result": "dns"}, {"measurement": "% stimulation DOR", "setting": "δ-opioid receptor (DOR) [2]", "result": "dns"}]}, {"smiles": "Cc1cc(O)cc(C)c1C[C@H](N)C(=O)N[C@@H]1CCCc2ccc(CC3CCCCC3)cc21", "note": "[14n, (S)-2-Amino-N-((R)-7-(cyclohexylmethyl)-1,2,3,4-tetrahydronaphthalen-1-yl)-3-(4-hydroxy-2,6-dimethylphenyl)propanamide]", "values": [{"measurement": "EC50 DOR", "setting": "δ-opioid receptor (DOR) [2]", "result": "dns"}, {"measurement": "% stimulation DOR", "setting": "δ-opioid receptor (DOR) [2]", "result": "dns"}, {"measurement": "EC50 MOR", "setting": "µ-opioid receptor (MOR) [6]; [35S]GTPγS binding, mean (S.E.M.), n=3", "result": "dns"}, {"measurement": "% stimulation MOR", "setting": "µ-opioid receptor (MOR) [6]; percent maximal stimulation relative to DAMGO at 10 µM", "result": "dns"}, {"measurement": "Ki", "setting": "µ-opioid receptor (MOR) [7]", "result": 0.12, "unit": "nM"}]}, {"smiles": "Cc1cc(O)cc(C)c1C[C@H](N)C(=O)N[C@@H]1CCCc2ccc(Cc3ccc4ccccc4c3)cc21", "note": "[14o, (S)-2-Amino-3-(4-hydroxy-2,6-dimethylphenyl)-N-((R)-7-(naphthalen-2-ylmethyl)-1,2,3,4-tetrahydronaphthalen-1-yl)propanamide]", "values": [{"measurement": "EC50 KOR", "setting": "κ-opioid receptor (KOR) [1]", "result": "dns"}, {"measurement": "EC50 DOR", "setting": "δ-opioid receptor (DOR) [2]", "result": "dns"}, {"measurement": "% stimulation DOR", "setting": "δ-opioid receptor (DOR) [2]", "result": "dns"}]}, {"smiles": "Cc1cc(O)cc(C)c1C[C@H](N)C(=O)N[C@@H]1CCCc2ccc(Cc3cccc4ccccc34)cc21", "note": "[14p, (S)-2-Amino-3-(4-hydroxy-2,6-dimethylphenyl)-N-((R)-7-(naphthalen-1-ylmethyl)-1,2,3,4-tetrahydronaphthalen-1-yl)propanamide]", "values": [{"measurement": "EC50 KOR", "setting": "κ-opioid receptor (KOR) [1]", "result": "dns ^d"}, {"measurement": "EC50 DOR", "setting": "δ-opioid receptor (DOR) [2]", "result": "dns"}, {"measurement": "% stimulation DOR", "setting": "δ-opioid receptor (DOR) [2]", "result": "dns"}]}]}
